Laboratory results as given in ChEMBL document CHEMBL1649212, “AI-2/LuxS is involved in increased biofilm formation by Streptococcus intermedius in the presence of antibiotics” (2009).
Calls of active or inactive are those of the source. The rule behind the calls is not given here.

How the values were obtained:
[1] = tested on: Streptococcus intermedius; test: Antimicrobial activity against Streptococcus intermedius NCTC 11324 assessed as biofilm formation at 0.05 to 0.10 ug/ml; format: functional, organism-based
How it was run: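 Wild-type NCTC 11324 was grown overnight in TSB and inoculated into TSB with ampicillin (0.02 to 0.10 μg/ml), ciprofloxacin (0.10 to 0.28 μg/ml) or tetracycline (0.05 to 0.30 μg/ml), added at time zero. Wells held plastic coverslips and were incubated 12 h at 37°C in 5% CO2 aerobic air. Biofilm was measured as described previously. Experiments were done three times in three parallels.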

[2] = tested on: Streptococcus intermedius; test: Antimicrobial activity against Streptococcus intermedius NCTC 11324 biofilm assessed as biofilm bacterial count at 0.10 ug/ml (Rvb =402.9 +/- 26.88 10^5 CFU/ml); format: functional
[3] = tested on: Streptococcus intermedius; test: Antimicrobial activity against Streptococcus intermedius NCTC 11324 biofilm assessed as biofilm bacterial count at 0.05 ug/ml (Rvb =402.9 +/- 26.88 10^5 CFU/ml); format: functional
[4] = tested on: Streptococcus intermedius; test: Antimicrobial activity against Streptococcus intermedius NCTC 11324 biofilm assessed as biofilm bacterial count at 0.07 ug/ml (Rvb =402.9 +/- 26.88 10^5 CFU/ml); format: functional
[5] = tested on: Streptococcus intermedius; test: Antimicrobial activity against Streptococcus intermedius SI006 biofilm harboring luxS mutant gene assessed as biofilm bacterial count at 0.10 ug/ml (Rvb =310.8 +/- 17.10 10^5 CFU/ml); format: functional
[6] = tested on: Streptococcus intermedius; test: Antimicrobial activity against Streptococcus intermedius SI006 biofilm harboring luxS mutant gene assessed as biofilm bacterial count at 0.05 ug/ml (Rvb =310.8 +/- 17.10 10^5 CFU/ml); format: functional
[7] = tested on: Streptococcus intermedius; test: Antimicrobial activity against Streptococcus intermedius SI006 biofilm harboring luxS mutant gene assessed as biofilm bacterial count at 0.07 ug/ml (Rvb =310.8 +/- 17.10 10^5 CFU/ml); format: functional
[8] = tested on: Streptococcus intermedius; test: Antimicrobial activity against Streptococcus intermedius SI006 biofilm harboring luxS mutant gene assessed as biofilm bacterial count at 0.10 ug/ml in presence of 0.8 nM autoinducer 4,5-dihydroxy-2,3-pentanedione (Rvb =413.7 +/- 24.47 10^5 CFU/ml); format: functional
[9] = tested on: Streptococcus intermedius; test: Antimicrobial activity against Streptococcus intermedius SI006 biofilm harboring luxS mutant gene assessed as biofilm bacterial count at 0.05 ug/ml in presence of 0.8 nM autoinducer 4,5-dihydroxy-2,3-pentanedione (Rvb =413.7 +/- 24.47 10^5 CFU/ml); format: functional
[10] = tested on: Streptococcus intermedius; test: Antimicrobial activity against Streptococcus intermedius SI006 biofilm harboring luxS mutant gene assessed as biofilm bacterial count at 0.07 ug/ml in presence of 0.8 nM autoinducer 4,5-dihydroxy-2,3-pentanedione (Rvb =413.7 +/- 24.47 10^5 CFU/ml); format: functional
[11] = tested on: Streptococcus intermedius; test: Antimicrobial activity against Streptococcus intermedius SI006 planktonic cells harboring luxS mutant gene assessed as bacterial count at 0.15 ug/ml in presence of 0.8 nM autoinducer 4,5-dihydroxy-2,3-pentanedione (Rvb =790.8 +/- 90.09 10^8 CFU/ml); format: functional
[12] = tested on: Streptococcus intermedius; test: Antimicrobial activity against Streptococcus intermedius NCTC 11324 assessed as growth inhibition at 0.7 ug/ml; format: functional
How it was run: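 Broth microdilution MIC in ultra-low-binding 96-well plates, inoculum ≈4 × 10^5. Growth was read at 595 nm, and the MIC was taken as the lowest antibiotic concentration inhibiting growth.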

[13] = tested on: Streptococcus intermedius; test: Antimicrobial activity against Streptococcus intermedius NCTC 11324 planktonic cells assessed as bacterial count at 0.08 ug/ml (Rvb =791.7 +/- 44.10 10^8 CFU/ml); format: functional
How it was run: (§1)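 Planktonic wild-type cells were inoculated at ≈4 × 10^5 CFU/ml in TSB in ultra-low-binding plates. Media were without or with ampicillin (0.02 to 0.14 μg/ml), ciprofloxacin (0.10 to 0.35 μg/ml) or tetracycline (0.03 to 0.20 μg/ml). After 12 h at 37°C in 5% CO2 aerobic air, CFU were counted, run in parallel with the BacTiter-Glo ATP assay. Experiments were done three times in two parallels.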

[14] = tested on: Streptococcus intermedius; test: Antimicrobial activity against Streptococcus intermedius NCTC 11324 planktonic cells assessed as bacterial count at 0.10 ug/ml (Rvb =791.7 +/- 44.10 10^8 CFU/ml); format: functional; how it was run: as §1
[15] = tested on: Streptococcus intermedius; test: Antimicrobial activity against Streptococcus intermedius NCTC 11324 planktonic cells assessed as bacterial count at 0.12 ug/ml (Rvb =791.7 +/- 44.10 10^8 CFU/ml); format: functional; how it was run: as §1
[16] = tested on: Streptococcus intermedius; test: Antimicrobial activity against Streptococcus intermedius SI006 planktonic cells harboring luxS mutant gene assessed as bacterial count at 0.08 ug/ml (Rvb =757.5 +/- 80.14 10^8 CFU/ml); format: functional
[17] = tested on: Streptococcus intermedius; test: Antimicrobial activity against Streptococcus intermedius SI006 planktonic cells harboring luxS mutant gene assessed as bacterial count at 0.10 ug/ml (Rvb =757.5 +/- 80.14 10^8 CFU/ml); format: functional
[18] = tested on: Streptococcus intermedius; test: Antimicrobial activity against Streptococcus intermedius SI006 planktonic cells harboring luxS mutant gene assessed as bacterial count at 0.12 ug/ml (Rvb =757.5 +/- 80.14 10^8 CFU/ml); format: functional
[19] = tested on: Streptococcus intermedius; test: Antimicrobial activity against Streptococcus intermedius SI006 planktonic cells harboring luxS mutant gene assessed as bacterial count at 0.08 ug/ml in presence of 0.8 nM autoinducer 4,5-dihydroxy-2,3-pentanedione (Rvb =790.8 +/- 90.09 10^8 CFU/ml); format: functional
[20] = tested on: Streptococcus intermedius; test: Antimicrobial activity against Streptococcus intermedius SI006 planktonic cells harboring luxS mutant gene assessed as bacterial count at 0.10 ug/ml in presence of 0.8 nM autoinducer 4,5-dihydroxy-2,3-pentanedione (Rvb =790.8 +/- 90.09 10^8 CFU/ml); format: functional
[21] = tested on: Streptococcus intermedius; test: Antimicrobial activity against Streptococcus intermedius SI006 planktonic cells harboring luxS mutant gene assessed as bacterial count at 0.12 ug/ml in presence of 0.8 nM autoinducer 4,5-dihydroxy-2,3-pentanedione (Rvb =790.8 +/- 90.09 10^8 CFU/ml); format: functional
[22] = tested on: Streptococcus intermedius; test: Antimicrobial activity against Streptococcus intermedius NCTC 11324 planktonic cells assessed as bacterial count at 0.15 ug/ml (Rvb =791.7 +/- 44.10 10^8 CFU/ml); format: functional; how it was run: as §1
[23] = tested on: Streptococcus intermedius; test: Antimicrobial activity against Streptococcus intermedius SI006 planktonic cells harboring luxS mutant gene assessed as bacterial count at 0.15 ug/ml (Rvb =757.5 +/- 80.14 10^8 CFU/ml); format: functional

**Q.** With `CN(C)[C@@H]1C(O)=C(C(N)=O)C(=O)[C@@]2(O)C(O)=C3C(=O)c4c(O)cccc4[C@@](C)(O)[C@H]3C[C@@H]12` [TETRACYCLINE] as the compound, how does the Activity [1] read?
**A.** inactive

**Q.** And the CFU [2]?
**A.** 610.5 ×10⁵ /ml

**Q.** And the CFU [3]?
**A.** 779.2 ×10⁵ /ml

**Q.** What about the CFU [4] of the same compound?
**A.** 637.1 ×10⁵ /ml

**Q.** What about the CFU [5] of the same compound?
**A.** 108.8 ×10⁵ /ml

**Q.** And the CFU [6]?
**A.** 333 ×10⁵ /ml

**Q.** What about the CFU [7] of the same compound?
**A.** 253.1 ×10⁵ /ml

**Q.** And the CFU [8]?
**A.** 486.2 ×10⁵ /ml

**Q.** And the CFU [9]?
**A.** 333 ×10⁵ /ml

**Q.** And the CFU [10]?
**A.** 253.1 ×10⁵ /ml

**Q.** And the CFU [11]?
**A.** 10.1 ×10⁸ /ml

**Q.** What about the Activity [12] of the same compound?
**A.** 0.7 µg/mL

**Q.** And the CFU [13]?
**A.** 61.9 ×10⁸ /ml

**Q.** And the CFU [14]?
**A.** 44.5 ×10⁸ /ml

**Q.** And the CFU [15]?
**A.** 32 ×10⁸ /ml

**Q.** And the CFU [16]?
**A.** 11.2 ×10⁸ /ml

**Q.** What about the CFU [17] of the same compound?
**A.** 5.7 ×10⁸ /ml

**Q.** What about the CFU [18] of the same compound?
**A.** 3 ×10⁸ /ml

**Q.** And the CFU [19]?
**A.** 38.4 ×10⁸ /ml

**Q.** What about the CFU [20] of the same compound?
**A.** 25.2 ×10⁸ /ml

**Q.** What about the CFU [21] of the same compound?
**A.** 16.3 ×10⁸ /ml

**Q.** What about the CFU [22] of the same compound?
**A.** 24.2 ×10⁸ /ml

**Q.** And the CFU [23]?
**A.** 2 ×10⁸ /ml
